Results on 16 compounds are retold here after ChEMBL document CHEMBL3352409, “Synthetic reactions with rare taccalonolides reveal the value of C-22,23 epoxidation for microtubule stabilizing potency” (J Med Chem, 2014).

In data set [1] the test system is HeLa. Kind of data set: Antiproliferative activity against human HeLa cells up to 50 uM by SRB assay. In kind it is functional, cell-based. Put shortly:
(§1)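 SRB assay in HeLa cells, IC50 from concentration-response; three independent experiments, each in triplicate, reported with standard deviation.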
(In SRB staining, fixed cells bind dye roughly in proportion to their protein.)

For data set [2], the system named is HeLa. Kind of data set: Antiproliferative activity against human HeLa cells by SRB assay. In kind it is functional, cell-based. Put shortly: as §1
For data set [3], the system named is HeLa. The data set is described as follows: Ratio of taccalonolide A IC50 to compound IC50 for human HeLa cells by SRB assay. In kind it is functional.
The subject of data set [4] is HeLa. Kind of data set: Ratio of taccalonolide B IC50 to compound IC50 for human HeLa cells by SRB assay. In kind it is functional.
For data set [5], the system named is HeLa. Kind of data set: Stabilization of microtubules in interphase human HeLa cells at 10 nM after 18 hrs by immunofluorescence microscopy. In kind it is cell-based. A digest of the protocol:
(§2)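 Interphase HeLa cells exposed to compound or EtOH vehicle for 18 h. Microtubules stained with a β-tubulin antibody and imaged by fluorescence microscopy.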

Data set [6] deals with T1, Tubulin (Sus scrofa) (UniProt P02554+P02550). Kind of data set: Binding affinity to purified porcine brain tubulin at 6 uM by turbidimetry. Put shortly:
(§3)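 Compound added from 100× EtOH stock (1% final EtOH). Polymerization started by shift to 37 °C and followed as turbidity at OD340.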

Data set [7] relates to MDA-MB-231. Kind of data set: Antitumor activity against human MDA-MB-231 cells xenografted in nu/nu mouse assessed as tumor growth inhibition at 0.75 mg/kg, ip on days 0, 3 and 7 measured on day 21. Details: dose 0.75 mg/kg. The data set is classed as functional, organism-based. A digest of the protocol: (§4)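 MDA-MB-231 fragments implanted bilaterally in female nu/nu mice; groups of 5, dosing started at mean tumor size 134 mm3. Compound given ip on days 0, 3 and 7, from a 1 mg/mL EtOH stock diluted at least 1:10 in 200 µL PBS. Tumor volume and weight measured 2-3 times weekly; 10 tumors averaged, with standard error; mice sacrificed day 21.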
Background: Xenograft models place foreign cells or tissue in a host animal.

Data set [8] concerns Mus musculus. The data set is described as follows: Toxicity in human MDA-MB-231 cells xenografted nu/nu mouse assessed as weight loss at 0.75 mg/kg, ip on days 0, 3 and 7 measured on day 17. The data set is classed as organism-based. Set-up: dose 0.75 mg/kg, route intraperitoneal. Particulars: in vivo. A digest of the protocol: as §4
The test system of data set [9] is HeLa. Kind of data set: Ratio of taccalonolide AM IC50 to compound IC50 for human HeLa cells by SRB assay. In kind it is functional.
Data set [10] has as its target T1, Tubulin (Sus scrofa). The data set is described as follows: Binding affinity to purified porcine brain tubulin at 0.7 uM by turbidimetry. Put shortly: as §3
The test system of data set [11] is MDA-MB-231. The data set is described as follows: Antitumor activity against human MDA-MB-231 cells xenografted in nu/nu mouse assessed as tumor growth inhibition at 0.25 mg/kg, ip on days 0 and 3 measured after 17 days. In kind it is functional, organism-based. Details: dose 0.25 mg/kg. Put shortly:
(§5)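 MDA-MB-231 tumor fragments implanted bilaterally in female nu/nu mice; randomized groups of 5, dosing started at mean tumor size 134 mm3. Compound given ip at 0.25 mg/kg on days 0 and 3, from a 1.25 mg/mL EtOH stock diluted at least 1:10 in 200 µL PBS. Tumor volume and body weight recorded 2-3 times weekly; 10 tumors averaged, with standard error.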

Data set [12] has as its system Mus musculus. The data set is described as follows: Toxicity in human MDA-MB-231 cells xenografted nu/nu mouse assessed as weight loss at 0.25 mg/kg, ip on days 0 and 3 measured on day 17. In kind it is organism-based. Particulars: in vivo. Set-up: dose 0.25 mg/kg, route intraperitoneal. Put shortly: as §5
The subject of data set [13] is MDA-MB-231. Kind of data set: Antitumor activity against human MDA-MB-231 cells xenografted in nu/nu mouse assessed as tumor growth inhibition at 0.25 mg/kg, ip on days 0 and 3 measured on day 7. In kind it is functional, organism-based. Details: dose 0.25 mg/kg. A digest of the protocol:
as §5

In data set [14] the test system is MDA-MB-231. Kind of data set: Antitumor activity against human MDA-MB-231 cells xenografted in nu/nu mouse assessed as tumor growth inhibition at 0.25 mg/kg, ip on days 0 and 3 measured after 1 week post final dose. The data set is classed as functional, organism-based. Set-up: dose 0.25 mg/kg. A digest of the protocol:
as §5

Data set [15] relates to HeLa. Kind of data set: Stabilization of microtubules in interphase human HeLa cells at 4 nM after 18 hrs by immunofluorescence microscopy. In kind it is cell-based. Put shortly: as §2
Data set [16] relates to Mus musculus. The data set is described as follows: Toxicity in human MDA-MB-231 cells xenografted nu/nu mouse assessed as mortality at 0.375 mg/kg, ip on days 0 and 3 measured on day 8 to day 11. Set-up: dose 0.375 mg/kg, route intraperitoneal. Particulars: in vivo. The data set is classed as organism-based. A digest of the protocol:
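Female nu/nu mice with bilateral MDA-MB-231 tumor fragment implants, groups of 5. Two doses were given on days 0 and 3, starting when mean tumor size was 134 mm3. Stock in 100% EtOH (1.25 mg/mL) was diluted at least 1:10 in 200 µL PBS just before ip injection. Mice were checked daily during dosing, weighed 2-3 times weekly, and scored for lethality after the last dose.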

For data set [17], the system named is Mus musculus. Kind of data set: Toxicity in human MDA-MB-231 cells xenografted nu/nu mouse assessed as weight loss at 0.25 mg/kg, ip on days 0 and 3 measured on day 7. Particulars: in vivo. In kind it is organism-based. Set-up: dose 0.25 mg/kg, route intraperitoneal. Put shortly:
as §5

SMILES strings stand for the structures. pIC50: −log10 of the molar value. Active and inactive are the calls of the source. The calls are words filed in the database; no cut-off is given here.

T1 sequence (P02550 whole entry, looked up): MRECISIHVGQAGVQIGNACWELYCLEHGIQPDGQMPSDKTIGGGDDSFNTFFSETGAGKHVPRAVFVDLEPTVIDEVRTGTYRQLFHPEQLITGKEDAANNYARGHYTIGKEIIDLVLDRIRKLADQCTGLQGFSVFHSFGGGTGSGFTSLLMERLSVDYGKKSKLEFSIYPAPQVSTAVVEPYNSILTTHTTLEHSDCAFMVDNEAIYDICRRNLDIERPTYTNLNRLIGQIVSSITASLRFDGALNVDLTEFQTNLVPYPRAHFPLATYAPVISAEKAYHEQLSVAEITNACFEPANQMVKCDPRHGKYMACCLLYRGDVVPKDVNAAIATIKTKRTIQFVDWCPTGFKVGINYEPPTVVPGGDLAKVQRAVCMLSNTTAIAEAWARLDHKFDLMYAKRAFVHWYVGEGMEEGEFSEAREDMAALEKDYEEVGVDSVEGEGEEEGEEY
T1 sequence (P02554 whole entry, looked up): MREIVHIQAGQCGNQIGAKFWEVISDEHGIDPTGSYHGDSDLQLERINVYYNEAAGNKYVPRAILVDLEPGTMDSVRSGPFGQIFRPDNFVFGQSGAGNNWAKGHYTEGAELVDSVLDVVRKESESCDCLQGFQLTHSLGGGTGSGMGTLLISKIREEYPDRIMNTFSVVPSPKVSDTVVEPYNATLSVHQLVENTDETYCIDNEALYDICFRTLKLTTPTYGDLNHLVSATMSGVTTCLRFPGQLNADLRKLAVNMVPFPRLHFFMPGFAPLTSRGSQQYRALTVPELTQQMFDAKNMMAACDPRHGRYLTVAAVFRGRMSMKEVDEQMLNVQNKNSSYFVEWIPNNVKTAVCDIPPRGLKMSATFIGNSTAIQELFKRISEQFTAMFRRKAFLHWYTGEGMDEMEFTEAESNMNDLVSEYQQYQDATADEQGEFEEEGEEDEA

As to `CC(=O)O[C@@H]1[C@H](O)[C@H]2[C@@H]3[C@@H](O)[C@@H]4[C@H]([C@H](C)C=C5OC(=O)[C@@](C)(O)[C@@]54C)[C@@]3(C)[C@@H](OC(C)=O)[C@@H](OC(C)=O)[C@@H]2[C@]2(C)[C@@H]1C[C@@H]1O[C@@H]1[C@@H]2OC(C)=O`, in the data set with HeLa [1], the result was inactive.

Take `CC(=O)O[C@H]1[C@H]2[C@H]([C@@H]3[C@@H](O)[C@@H]4[C@H]([C@H](C)[C@@H]5O[C@@]56OC(=O)[C@@](C)(O)[C@]46C)[C@@]3(C)[C@H]1OC(C)=O)[C@@H](O)C(=O)[C@@]1(O)C[C@@H]3O[C@@H]3[C@H](OC(C)=O)[C@]21C`: in the data set on HeLa [2], the pIC50 (as a rule, the IC50 on a negative log10 scale, so that one unit is a factor of ten) was 8.08. Consider `CC(=O)O[C@@H]1[C@H]2[C@H]3[C@H]([C@H](OC(C)=O)[C@H](OC(C)=O)[C@]2(C)[C@H]2[C@H](C)[C@@H]4O[C@@]45OC(=O)[C@@](C)(O)[C@]5(C)[C@H]12)[C@]1(C)[C@H](C[C@@H]2O[C@@H]2[C@@H]1OC(C)=O)C(=O)[C@@H]3O`, for which the “Ratio IC50” value with HeLa [3] is recorded as 231. In the case of `CC(=O)O[C@H]1[C@H]2[C@H]([C@@H]3[C@@H](O)[C@@H]4[C@H]([C@H](C)[C@@H]5O[C@@]56OC(=O)[C@@](C)(O)[C@]46C)[C@@]3(C)[C@H]1OC(C)=O)[C@@H](O)C(=O)[C@H]1C[C@@H]3O[C@@H]3[C@H](OC(C)=O)[C@]21C`, in the data set with HeLa [4], the “Ratio IC50” value was found to be 734. In the case of `CC(=O)O[C@H]1C[C@H]2[C@H]([C@@H]3[C@@H](O)[C@@H]4[C@H]([C@H](C)[C@@H]5O[C@@]56OC(=O)[C@@](C)(O)[C@]46C)[C@]31C)[C@@H](O)C(=O)[C@H]1C[C@@H]3O[C@@H]3[C@H](OC(C)=O)[C@@]12C`, the pIC50 with HeLa [2] is 7.84. Same read-out and setting: next, `CC(=O)O[C@@H]1[C@H]2[C@@H]3C(=O)C(O)=C4C[C@@H]5O[C@@H]5[C@H](OC(C)=O)[C@]4(C)[C@H]3[C@H](OC(C)=O)[C@H](OC(C)=O)[C@]2(C)[C@@H]2[C@@H]1[C@]1(C)C(=C[C@H]2C)OC(=O)[C@@]1(C)O`: 5.46. As for `CC(=O)O[C@H]1C[C@H]2[C@H]([C@@H]3[C@@H](O)[C@@H]4[C@H]([C@H](C)[C@@H]5O[C@@]56OC(=O)[C@@](C)(O)[C@]46C)[C@]31C)[C@@H](O)C(=O)[C@H]1C[C@@H]3O[C@@H]3[C@H](OC(=O)CC(C)C)[C@@]12C`, the outcome with HeLa [5] and at Tubulin (Sus scrofa) [6] was Active. In the data set with HeLa [2], this compound gave a pIC50 of 9.06. In the data set with MDA-MB-231 [7], the result was inactive. Besides, the Activity entry in the data set on Mus musculus [8] is reported as “Non-toxic”. Turning to `CC(=O)O[C@H]1[C@H]2[C@@H]([C@@H](O)[C@@H](O)[C@H]3C[C@@H]4O[C@@H]4[C@H](OC(C)=O)[C@]23C)[C@@H]2[C@@H](O)[C@@H]3[C@H]([C@H](C)C=C4OC(=O)[C@@](C)(O)[C@@]43C)[C@@]2(C)[C@H]1OC(C)=O`, in the data set on HeLa [1], the result was inactive. `CC(=O)O[C@@H]1[C@H]2[C@H]3[C@H]([C@H](OC(C)=O)[C@H](OC(C)=O)[C@]2(C)[C@H]2[C@H](C)[C@@H]4O[C@@]45OC(=O)[C@@](C)(O)[C@]5(C)[C@H]12)[C@@]1(C)[C@@H](OC(C)=O)[C@H]2O[C@H]2C[C@]1(O)C(=O)[C@@H]3O`: the pIC50 with HeLa [2] is 7.76.

For `CC(=O)O[C@H]1C[C@H]2[C@H]([C@@H]3[C@@H](O)[C@@H]4[C@H]([C@H](C)[C@@H]5O[C@@]56OC(=O)[C@@](C)(O)[C@]46C)[C@]31C)[C@@H](O)C(=O)[C@H]1C[C@@H]3O[C@@H]3[C@H](O)[C@@]12C`, the pIC50 in the data set with HeLa [2] was 6.16. Same read-out and setting: the figure for `CC(=O)O[C@@H]1[C@H]2[C@@H]3C(=O)C(O)=C4C[C@@H]5O[C@@H]5[C@H](OC(C)=O)[C@]4(C)[C@H]3[C@H](OC(C)=O)[C@H](OC(C)=O)[C@]2(C)[C@H]2[C@H](C)[C@@H]3O[C@@]34OC(=O)[C@@](C)(O)[C@]4(C)[C@H]12` is 6.09. In the data set with HeLa [2], `CC(=O)O[C@H]1C[C@H]2[C@H]([C@@H]3[C@@H](O)[C@@H]4[C@H]([C@H](C)C=C5OC(=O)[C@@](C)(O)[C@@]54C)[C@]31C)[C@@H](O)C(=O)[C@H]1C[C@@H]3O[C@@H]3[C@H](OC(=O)CC(C)C)[C@@]12C` gave a negative logarithm of the IC50 (pIC50) of 7.33. In the data set on HeLa [9], the “Ratio IC50” value is on record as 42. `CC(=O)O[C@@H]1[C@H]2[C@@H]3[C@@H](O)C(=O)[C@H]4C[C@@H]5O[C@@H]5[C@H](OC(C)=O)[C@]4(C)[C@H]3C[C@H](OC(C)=O)[C@]2(C)[C@H]2[C@H](C)[C@@H]3O[C@@]34OC(=O)[C@@](C)(O)[C@]4(C)[C@H]12`: the pIC50 in the data set on HeLa [2] is 6.73. Compound `CC(=O)O[C@@H]1[C@H]2[C@H]3[C@H]([C@H](OC(C)=O)[C@H](OC(C)=O)[C@]2(C)[C@H]2[C@H](C)[C@@H]4O[C@@]45OC(=O)[C@@](C)(O)[C@]5(C)[C@H]12)[C@@]1(C)[C@@H](OC(C)=O)[C@H]2O[C@H]2C[C@]1(O)C(=O)[C@@H]3OC(C)=O` had a pIC50 in the data set on HeLa [2] of 7.81. Turning to `CC(=O)O[C@@H]1[C@H]2[C@@H]3[C@@H](OC(C)=O)C(=O)[C@@]4(O)C[C@@H]5O[C@@H]5[C@H](OC(=O)CC(C)C)[C@]4(C)[C@H]3C[C@H](OC(C)=O)[C@]2(C)[C@H]2[C@H](C)[C@@H]3O[C@@]34OC(=O)[C@@](C)(O)[C@]4(C)[C@H]12`, the result on Tubulin (Sus scrofa) [10] and with HeLa [15] was Active. For the same compound, the TGI result with MDA-MB-231 [11], with MDA-MB-231 [13] and in the data set on MDA-MB-231 [14] was “Active” throughout. In addition, the pIC50 in the data set with HeLa [2] is 9.35. Besides, the values for the Activity entry in the data set with Mus musculus [12], with Mus musculus [16] and with Mus musculus [17] were “Non-toxic”, “Toxic” and 10%, respectively. Take `CC(=O)O[C@@H]1[C@H]2[C@@H]3[C@@H](OC(C)=O)C(=O)[C@@]4(O)C[C@@H]5O[C@@H]5[C@H](OC(C)=O)[C@]4(C)[C@H]3C[C@H](OC(C)=O)[C@]2(C)[C@H]2[C@H](C)[C@@H]3O[C@@]34OC(=O)[C@@](C)(O)[C@]4(C)[C@H]12`: the pIC50 in the data set on HeLa [2] was 7.53.
